Active and inactive are the calls of the source. The rule behind the calls is not given here.
What was measured:
Rattus norvegicus [1] = assay: Toxicity in Sprague-Dawley rat assessed as increase in serum ALT at 100 mg/kg, po qd measured on day 14; assay type: organism-based; conditions: in vivo
Rattus norvegicus [2] = assay: Toxicity in Sprague-Dawley rat assessed as survival at 10 to 100 mg/kg, po qd measured on day 14; assay type: organism-based; conditions: in vivo
[3] = AUC in BALB/C mouse brain at 2 mg/kg, po; assay type: ADME, organism-based
[4] = Half life in BALB/C mouse brain at 2 mg/kg, iv; assay type: ADME, organism-based
[5] = Clearance in Sprague-Dawley rat plasma at 1 mg/kg, iv; assay type: ADME, organism-based
Rattus norvegicus [6] = assay: Cardiotoxicity in Sprague-Dawley rat assessed as increase in mean arterial pressure at 30 mg/kg, iv administered for 30 mins; assay type: toxicity, organism-based, Artery; conditions: in vivo, 0.5 h
Method in brief: (§1)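 Male Sprague-Dawley rats (327-400 g) under Inactin anaesthesia (100 mg/kg ip), with femoral arterial catheters for arterial pressure and heart rate, and a left-ventricular catheter for dP/dt at 50 mmHg. After a 30 min baseline, three sequential 30 min IV infusions of 3, 10 and 30 mg/kg in 20% DMA/40% PG/40% PEG-400. Treated n=4, vehicle n=5; unpaired t tests; plasma sampled after each infusion.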

Mus musculus = assay: Increase in urination frequency in CD1 mouse at 0.3 to 30 mg/kg, po qd; assay type: ADME, organism-based; conditions: in vivo
Method in brief: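 This endpoint belongs to an outsourced multiplexed panel of 41 in vivo screening assays. CD1 mice received 0.3, 3 or 30 mg/kg orally once daily, and responses were compared with vehicle-treated mice.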

Rattus norvegicus [7] = assay: Toxicity in Sprague-Dawley rat assessed as change in thymus weight at 10 to 100 mg/kg, po qd measured on day 14; assay type: organism-based; conditions: in vivo
[8] = AUC in Sprague-Dawley rat at 100 mg/kg, po qd measured on day 2 and day 14; assay type: ADME, organism-based; conditions: in vivo
Method in brief: (§2)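 Sprague-Dawley rats of both sexes dosed orally once daily for 14 days in a tolerability study; exposure AUC measured on day 2 and day 14.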

[9] = AUC in Sprague-Dawley rat plasma at 1 mg/kg, iv; assay type: ADME, organism-based
[10] = target: Sphingosine 1-phosphate receptor 2 (Homo sapiens) (UniProt O95136); assay: Agonist activity at S1P2 receptor (unknown origin) expressed in CHO cell membranes up to 10 uM after 30 mins by GTPgammaS binding assay; assay type: functional
Rattus norvegicus [11] = assay: Toxicity in female Sprague-Dawley rat assessed as increase in liver weight at 100 mg/kg, po qd measured on day 14; assay type: organism-based; conditions: in vivo
[12] = target: Sphingosine 1-phosphate receptor 2 (Homo sapiens) (UniProt O95136); assay: Displacement of [33P]S1P from S1P2 receptor (unknown origin) expressed in HEK cell membranes after 90 mins by scintillation counting based RLB method; conditions: HEK293
Method in brief: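 S1P2 in transiently transfected HEK cell membranes, 5-10 µg per well, in HEPES pH 7.4 buffer with NaCl, MgCl2 and 0.1% fatty-acid-free BSA. [33P]S1P at 50 pM; non-specific binding defined with 1 µM unlabelled S1P. Incubated 90 min at 4°C, then filtered and scintillation counted. IC50 from non-linear curve fit of percent inhibition.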

[13] = Oral bioavailability in BALB/C mouse plasma at 2 mg/kg; assay type: ADME, organism-based
[14] = Half life in beagle dog plasma at 1 mg/kg, po; assay type: ADME, organism-based, Canis lupus familiaris
[15] = Plasma concentration in C57BL6J mouse at 0.1 mg/kg, po qd administered for 21 days during spontaneous alteration T-maze assay; assay type: ADME, organism-based
Method in brief: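 Male C57BL/6J mice aged 12 months (n = 20), with 2-month-old mice (n = 11) as young controls. Randomized and blinded. Single daily oral doses (10 mL/kg) for 21 days. On day 21, dosed 225 min before a spontaneous-alternation trial in a gray Plexiglas T-maze. Exposure measured in plasma and brain. One-way ANOVA.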

Rattus norvegicus [16] = assay: Toxicity in Sprague-Dawley rat assessed as change in lymphocytes at 10 to 100 mg/kg, po qd measured on day 14; assay type: organism-based; conditions: in vivo
[17] = Half life in Sprague-Dawley rat plasma at 1 mg/kg, iv; assay type: ADME, organism-based
[18] = target: 5-hydroxytryptamine receptor 2A (Homo sapiens) (UniProt P28223); assay: Binding affinity to human recombinant 5HT2A receptor expressed in HEK293 cells; assay type: cell-based
Rattus norvegicus [19] = assay: Toxicity in male Sprague-Dawley rat assessed as weight loss at 10 to 100 mg/kg, po qd measured on day 14 relative to vehicle treated control; assay type: organism-based; conditions: in vivo
[20] = AUC in CD1 mouse at 10 mg/kg, po; assay type: ADME, organism-based; conditions: in vivo
Rattus norvegicus [21] = assay: Cardiotoxicity in Sprague-Dawley rat assessed as decrease in cardiac contractility at 30 mg/kg, iv administered for 30 mins; assay type: toxicity, organism-based, Heart; design: scale not given: the % may be the effect or the level left; conditions: in vivo, 0.5 h; method in brief: as §1
Rattus norvegicus [22] = assay: Toxicity in male Sprague-Dawley rat assessed as increase in liver weight at 100 mg/kg, po qd measured on day 14; assay type: organism-based; conditions: in vivo
[23] = target: Sphingosine 1-phosphate receptor 1 (Homo sapiens, UniProt P21453); assay: Agonist activity at S1P1 receptor (unknown origin) expressed in CHO cell membranes up to 10 uM after 30 mins by GTPgammaS binding assay; assay type: functional
[24] = Half life in BALB/C mouse brain at 2 mg/kg, po; assay type: ADME, organism-based
[25] = Oral bioavailability in beagle dog plasma at 1 mg/kg; assay type: ADME, organism-based, Canis lupus familiaris
[26] = Tmax in Sprague-Dawley rat plasma at 1 mg/kg, po; assay type: ADME, organism-based
[27] = Plasma concentration in Sprague-Dawley rat at 10 mg/kg, iv administered for 30 mins; assay type: ADME, organism-based
[28] = AUC in Sprague-Dawley rat at 10 mg/kg, po qd measured on day 2 and day 14; assay type: ADME, organism-based; conditions: in vivo; method in brief: as §2
[29] = target: T1, Sphingosine 1-phosphate receptor 4 (Homo sapiens) (UniProt O95977); assay: Displacement of [33P]S1P from S1P4 receptor (unknown origin) expressed in HEK cell membranes after 45 to 60 mins by scintillation counting based RLB method; conditions: HEK293
T1 sequence (whole entry): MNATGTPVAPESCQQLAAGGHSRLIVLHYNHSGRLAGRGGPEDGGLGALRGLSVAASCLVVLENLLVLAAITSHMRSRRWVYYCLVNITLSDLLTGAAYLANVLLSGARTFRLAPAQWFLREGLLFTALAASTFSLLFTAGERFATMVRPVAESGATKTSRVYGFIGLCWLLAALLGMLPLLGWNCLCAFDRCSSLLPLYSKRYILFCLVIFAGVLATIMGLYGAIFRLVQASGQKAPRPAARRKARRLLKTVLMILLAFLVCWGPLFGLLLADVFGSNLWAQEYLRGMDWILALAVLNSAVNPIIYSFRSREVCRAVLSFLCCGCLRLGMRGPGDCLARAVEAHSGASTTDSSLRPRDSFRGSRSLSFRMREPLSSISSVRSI
Method in brief: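 Membranes from transiently transfected HEK cells overexpressing the S1P receptor, 5-10 µg per well, in 50 mM HEPES pH 7.4, 100 mM NaCl, 10 mM MgCl2, 0.1% fatty-acid-free BSA. [33P]S1P at 50 pM; non-specific binding with 1 µM cold S1P. Final DMSO 1 or 0.5%. Incubated 45-60 min at room temperature, then filtered and counted. IC50 from non-linear fit of percent inhibition.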

[30] = AUC in Sprague-Dawley rat brain at 2 mg/kg, po; assay type: ADME, organism-based

Sphingosine 1-phosphate receptor 2 (Homo sapiens), sequence (O95136 whole entry): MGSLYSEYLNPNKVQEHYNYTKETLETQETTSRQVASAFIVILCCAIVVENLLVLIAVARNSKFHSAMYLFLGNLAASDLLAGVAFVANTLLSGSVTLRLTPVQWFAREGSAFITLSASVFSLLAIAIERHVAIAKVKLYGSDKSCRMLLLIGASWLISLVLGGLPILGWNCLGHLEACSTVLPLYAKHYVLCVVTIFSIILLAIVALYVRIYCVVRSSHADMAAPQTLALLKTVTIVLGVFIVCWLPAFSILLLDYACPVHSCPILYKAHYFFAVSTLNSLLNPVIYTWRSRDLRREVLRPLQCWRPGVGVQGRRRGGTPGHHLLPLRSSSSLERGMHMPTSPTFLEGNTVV
Sphingosine 1-phosphate receptor 1, sequence (P21453 whole entry): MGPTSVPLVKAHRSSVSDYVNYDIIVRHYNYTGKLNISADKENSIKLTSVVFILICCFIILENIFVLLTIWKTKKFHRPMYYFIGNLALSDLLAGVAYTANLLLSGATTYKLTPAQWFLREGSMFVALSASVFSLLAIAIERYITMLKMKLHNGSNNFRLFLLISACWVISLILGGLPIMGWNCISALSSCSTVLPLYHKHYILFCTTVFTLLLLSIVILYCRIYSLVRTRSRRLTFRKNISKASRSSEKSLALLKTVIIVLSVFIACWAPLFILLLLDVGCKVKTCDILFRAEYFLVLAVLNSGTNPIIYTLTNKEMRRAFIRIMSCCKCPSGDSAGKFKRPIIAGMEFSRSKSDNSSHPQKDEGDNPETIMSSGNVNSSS
5-hydroxytryptamine receptor 2A (Homo sapiens), sequence (P28223 whole entry): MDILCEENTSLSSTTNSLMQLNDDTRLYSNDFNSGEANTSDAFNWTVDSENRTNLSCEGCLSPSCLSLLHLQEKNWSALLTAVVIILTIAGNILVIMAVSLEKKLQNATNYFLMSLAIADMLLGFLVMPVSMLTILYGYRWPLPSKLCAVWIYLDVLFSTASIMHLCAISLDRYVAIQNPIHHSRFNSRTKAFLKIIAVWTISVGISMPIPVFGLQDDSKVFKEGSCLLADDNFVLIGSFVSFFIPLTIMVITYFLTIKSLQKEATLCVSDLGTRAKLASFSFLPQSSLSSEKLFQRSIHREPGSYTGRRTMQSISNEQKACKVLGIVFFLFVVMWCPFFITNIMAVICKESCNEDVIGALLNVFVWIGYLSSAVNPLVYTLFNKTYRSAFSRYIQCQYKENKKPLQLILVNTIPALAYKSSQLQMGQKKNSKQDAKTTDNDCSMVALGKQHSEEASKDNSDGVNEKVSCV

SMILES: O=C(O)C1CN(Cc2ccc(OCc3ccc(Cl)c(Cl)c3)cc2)C1
- Activity (Rattus norvegicus [1]): Non-toxic
- Activity (Rattus norvegicus [2]): Non-toxic
- AUC [3]: 1600 ng·h/mL
- half-life [4]: 9.8 h
- clearance [5]: 2.67 mL/min/kg
- Activity (Rattus norvegicus [6]): 16%
- Activity (Mus musculus): Non-toxic
- Activity (Rattus norvegicus [7]): Non-toxic
- AUC [8]: 670000 ng·h/mL
- AUC [9]: 6400 ng·h/mL
- Activity [10]: inactive
- Activity (Rattus norvegicus [11]): 30%
- Activity [12]: inactive
- bioavailability [13]: 57%
- half-life [14]: 10 h
- concentration at 504 h ([15]; in vivo): 28.3 ng/g
- concentration at 504 h ([15]; plasma): 41.6 ng/mL
- Activity (Rattus norvegicus [16]): Non-toxic
- half-life [17]: 9 h
- Activity [18]: 75%
- Activity (Rattus norvegicus [19]): 10%
- AUC [20]: 35000 ng·h/mL
- Activity (Rattus norvegicus [21]): 10%
- Activity (Rattus norvegicus [22]): 20%
- Activity [23]: inactive
- half-life [24]: 10 h
- bioavailability [25]: 92%
- Tmax [26]: 4.3 h
- concentration at 0.5 h [27]: 8660 ng/mL
- AUC [28]: 43000 ng·h/mL
- Activity [29]: inactive
- AUC [30]: 3100 ng·h/mL

From ChEMBL document CHEMBL3739276, “Discovery of A-971432, An Orally Bioavailable Selective Sphingosine-1-Phosphate Receptor 5 (S1P5) Agonist for the Potential Treatment of Neurodegenerative Disorders” (J Med Chem, 2015)
